According to ChEMBL document CHEMBL2093137, “WHO-TDR NTD Screening”:
Values after ≈ are worked out from the molar mass of the structure shown.

Experiments:
Schistosoma mansoni = test: WHO-TDR: Schistosomiasis; type: functional; parameters: concentration or dose not given beside the values
Outline: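 A diverse library of 10,000 compounds from Life Chemicals, filtered for drug-likeness and reactive groups, was screened against whole larval and/or adult Schistosoma mansoni worms of the Puerto Rican strain. Previously published standard procedures were followed, with a reference drug as positive control. Activity is given as percent inhibition and as IC50.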

[1] = test system: Trypanosoma brucei brucei; test: WHO-TDR: Human African Trypanosomiasis (HAT); type: functional, organism-based; conditions: Squib-427
Outline: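 Screening used a 10,000-compound diverse library supplied by Life Chemicals and filtered for drug-likeness and reactive groups. Whole bloodstream-form parasites of Trypanosoma brucei Squib 427 strain were assayed according to previously published standard procedures, with reference drugs as positive controls. The reported measure is IC50, reflecting antiparasitic potency.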

Trypanosoma cruzi = test: WHO-TDR: Chagas disease; type: functional, organism-based, Homo sapiens; conditions: MRC5
Outline: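 Whole-organism screen of a 10,000-compound diverse library from Life Chemicals, filtered for drug-likeness and reactive groups, against intracellular amastigotes of Trypanosoma cruzi Tulahuen CL2 beta-galactosidase strain grown in MRC-5SV2 human lung fibroblast host cells. The assay followed previously published standard procedures, with a reference drug as positive control. Antiparasitic potency is reported as IC50.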

Plasmodium falciparum K1 = test: WHO-TDR: Malaria; type: functional, organism-based, Homo sapiens; conditions: Erythrocyte
Outline: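 This whole-organism screen covered 10,000 drug-likeness-filtered and reactive-group-filtered compounds from Life Chemicals. The target was the Plasmodium falciparum K1 strain in human red blood cells, and the readout was antiplasmodial IC50.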

Leishmania infantum = test: WHO-TDR: Leishmaniasis; type: functional, organism-based, Mus musculus; conditions: Macrophage
Outline: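 The screened collection came from Life Chemicals: 10,000 diverse compounds selected after filtering for drug-likeness and reactive groups. Each was tested in a whole-organism assay against Leishmania infantum MHOM/MA(BE)/67 amastigotes inside murine peritoneal macrophages, using previously published standard procedures and a reference drug as positive control. Results are IC50 values for antiparasitic potency.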

[2] = WHO-TDR: Cytotoxicity; type: toxicity, cell-based; conditions: human, MRC5 cells
Onchocerca ochengi [3] = test: (§1) WHO-TDR: Onchocerciasis; type: functional; parameters: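 at 12.5 µM on microfilariae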
Outline: (§2)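 A diverse library of 10,000 compounds from Life Chemicals, filtered for drug-likeness and reactive groups, was screened against whole microfilariae of Onchocerca ochengi or Onchocerca lienalis. These animal pathogens served as stand-ins for the human parasite. Activity is given as percent inhibition and as IC50.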

Onchocerca ochengi [4] = test: as §1; type: functional; parameters: concentration or dose not given beside the values; outline: as §2; remark: listed apart in the source
Brugia malayi = test: WHO-TDR: Lymphatic Filariasis; type: functional; parameters: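 tested at 10 µM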
Outline: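 A diverse library of 10,000 compounds from Life Chemicals was screened against Brugia malayi microfilariae in a whole-organism assay. The library had been filtered for drug-likeness and reactive groups. Activity is given as percent inhibition and as IC50.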

Onchocerca lienalis = test: as §1; type: functional; parameters: concentration or dose not given beside the values; outline: as §2;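 also: at 12.5 µM on microfilariae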

SMILES	% Inhibition (Schistosoma mansoni)	IC50 [1]	IC50 (Trypanosoma cruzi)	IC50 (Plasmodium falciparum K1)	IC50 (Leishmania infantum)	IC50 [2]	% Inhibition (Onchocerca ochengi [3])	% Inhibition (Onchocerca ochengi [4])	% Inhibition (Brugia malayi)	% Inhibition (Onchocerca lienalis)
Cc1cc(=O)[nH]c(-n2nc(C)cc2NC(=O)/C=C/c2ccc3c(c2)OCO3)n1	0%	3.56 mg/L (≈ 9.37 µM)	0.801 mg/L (≈ 2.11 µM)	4.74 mg/L (≈ 12.5 µM)	3.6 mg/L (≈ 9.49 µM)	3.73 mg/L (≈ 9.85 µM)	0%	0%		
CCS(=O)(=O)c1ccc(CC(=O)Nc2nc3c(s2)CCc2ccccc2-3)cc1	0%	4.01 mg/L (≈ 9.71 µM)	0.436 mg/L (≈ 1.06 µM)	12.4 mg/L (≈ 30 µM)	> 12.4 mg/L	0.908 mg/L (≈ 2.2 µM)			0%	0%
CC(C)Sc1ccc(C(=O)Nc2nc(-c3ccccn3)cs2)cc1	0%	0.341 mg/L (≈ 0.959 µM)	0.368 mg/L (≈ 1.04 µM)	0.138 mg/L (≈ 0.388 µM)	> 10.7 mg/L	3.11 mg/L (≈ 8.75 µM)			0%	86.7%
CC(C)S(=O)(=O)c1ccc(C(=O)Nc2ccccc2-c2nc3ccccc3[nH]2)cc1	0%	> 12.6 mg/L	> 12.6 mg/L	> 12.6 mg/L	0.407 mg/L (≈ 0.97 µM)	> 12.6 mg/L			0%	13.3%
CCN(C1CCCCC1)S(=O)(=O)c1ccc(C(=O)Nc2nc(-c3ccccn3)cs2)cc1	0%	11.7 mg/L (≈ 24.8 µM)	0.459 mg/L (≈ 0.975 µM)	> 14.1 mg/L	4.57 mg/L (≈ 9.71 µM)	5.19 mg/L (≈ 11 µM)			0%	80%
CCN(C1CCCCC1)S(=O)(=O)c1ccc(C(=O)Nc2nnc(-c3ccco3)o2)cc1	0%	4.32 mg/L (≈ 9.71 µM)	0.442 mg/L (≈ 0.994 µM)	> 13.3 mg/L	4.32 mg/L (≈ 9.71 µM)	6.19 mg/L (≈ 13.9 µM)			0%	20%
CCN(C1CCCCC1)S(=O)(=O)c1ccc(C(=O)Nc2nnc(-c3ccc(F)cc3)o2)cc1	0%	0.966 mg/L (≈ 2.04 µM)	0.459 mg/L (≈ 0.971 µM)	> 14.2 mg/L	4.59 mg/L (≈ 9.71 µM)	0.577 mg/L (≈ 1.22 µM)			0%	46.7%
CCN(C1CCCCC1)S(=O)(=O)c1ccc(C(=O)Nc2nnc(-c3ccccc3)o2)cc1	0%	0.528 mg/L (≈ 1.16 µM)	0.431 mg/L (≈ 0.948 µM)	> 13.6 mg/L	> 13.6 mg/L	1.61 mg/L (≈ 3.54 µM)			0%	53.3%
O=C(CCCSc1ccccc1)N(Cc1ccncc1)c1nc2c(F)cccc2s1	0%	4.15 mg/L (≈ 9.49 µM)	0.816 mg/L (≈ 1.86 µM)	9.05 mg/L (≈ 20.7 µM)	> 13.1 mg/L	> 13.1 mg/L			0%	0%
COc1ccc(-c2ccc(OCCNS(=O)(=O)c3ccc(Cl)s3)nn2)cc1	0%	> 12.8 mg/L	0.788 mg/L (≈ 1.85 µM)	> 12.8 mg/L	> 12.8 mg/L	5.41 mg/L (≈ 12.7 µM)			0%	33.3%
CCOc1ccc(-c2ccc(OCCNS(=O)(=O)c3cc(C)c(C)cc3C)nn2)cc1	0%	4.24 mg/L (≈ 9.6 µM)	0.752 mg/L (≈ 1.7 µM)	> 13.2 mg/L	> 13.2 mg/L	> 13.2 mg/L			0%	13.3%
Cc1cc(=O)[nH]c(-n2nc(C)cc2NC(=O)c2c(F)cccc2Cl)n1	0%	1.96 mg/L (≈ 5.43 µM)	0.331 mg/L (≈ 0.915 µM)	3.62 mg/L (≈ 10 µM)	5.62 mg/L (≈ 15.5 µM)	0.39 mg/L (≈ 1.08 µM)	0%	0%		
Cc1cc(=O)[nH]c(-n2nc(C)cc2NC(=O)c2ccccc2C(F)(F)F)n1	0%	> 11.3 mg/L	0.409 mg/L (≈ 1.08 µM)	> 11.3 mg/L	> 11.3 mg/L	2.61 mg/L (≈ 6.91 µM)	0%	0%		
Cc1cc(=O)[nH]c(-n2nc(C)cc2NC(=O)c2ccc(S(=O)(=O)N3CCCCC3)cc2)n1	25%	0.449 mg/L (≈ 0.983 µM)	0.418 mg/L (≈ 0.915 µM)	0.137 mg/L (≈ 0.3 µM)	4.43 mg/L (≈ 9.71 µM)	0.445 mg/L (≈ 0.975 µM)	0%	0%		
Cc1cc(=O)[nH]c(-n2nc(C)cc2NC(=O)C2c3ccccc3Oc3ccccc32)n1	50%	0.876 mg/L (≈ 2.12 µM)	< 0.124 mg/L	0.657 mg/L (≈ 1.59 µM)	4.01 mg/L (≈ 9.71 µM)	0.504 mg/L (≈ 1.22 µM)	0%	0%		
CCc1cc(=O)[nH]c(-n2nc(C)cc2NC(=O)Cc2cccs2)n1	0%	0.338 mg/L (≈ 0.983 µM)	0.276 mg/L (≈ 0.804 µM)	0.493 mg/L (≈ 1.44 µM)	> 10.3 mg/L	0.293 mg/L (≈ 0.853 µM)	0%	100%		
CCCc1cc(=O)[nH]c(-n2nc(C)cc2NC(=O)C23CC4CC(CC(C4)C2)C3)n1	100%	< 0.119 mg/L	< 0.119 mg/L	0.119 mg/L (≈ 0.3 µM)	3.84 mg/L (≈ 9.71 µM)	< 0.119 mg/L	75%	100%		
CCCc1cc(=O)[nH]c(-n2nc(C)cc2NC(=O)COc2ccc(Cl)cc2Cl)n1	0%	0.47 mg/L (≈ 1.08 µM)	0.395 mg/L (≈ 0.904 µM)	5.1 mg/L (≈ 11.7 µM)	> 13.1 mg/L	0.362 mg/L (≈ 0.83 µM)	0%	75%		
CCCc1cc(=O)[nH]c(-n2nc(C)cc2NC(=O)c2ccc(Br)o2)n1	75%	0.39 mg/L (≈ 0.96 µM)	< 0.122 mg/L	0.703 mg/L (≈ 1.73 µM)	3.94 mg/L (≈ 9.71 µM)	0.441 mg/L (≈ 1.08 µM)	0%	50%		
CCCc1cc(=O)[nH]c(-n2nc(C)cc2NC(=O)C2CC(=O)N(c3ccc(C)c(C)c3)C2)n1 (centres undefined)	0%	3.99 mg/L (≈ 8.9 µM)	1.28 mg/L (≈ 2.86 µM)	> 13.5 mg/L	4.36 mg/L (≈ 9.71 µM)	4.51 mg/L (≈ 10 µM)	0%	50%		
Cc1cc(NC(=O)COc2ccc(Cl)cc2)n(-c2nc(C)c(C)c(=O)[nH]2)n1	0%	0.377 mg/L (≈ 0.971 µM)	0.359 mg/L (≈ 0.926 µM)	2.07 mg/L (≈ 5.33 µM)	> 11.6 mg/L	0.338 mg/L (≈ 0.872 µM)	0%	50%		
COc1ccc(Cl)cc1C(=O)Nc1cc(C)nn1-c1nc2c(c(=O)[nH]1)CCC2	50%	0.388 mg/L (≈ 0.97 µM)	0.361 mg/L (≈ 0.902 µM)	> 12 mg/L	6.21 mg/L (≈ 15.5 µM)	0.685 mg/L (≈ 1.71 µM)	0%	0%		
Cc1cc(NC(=O)C2(c3ccc(Cl)cc3)CCCC2)n(-c2nc3c(c(=O)[nH]2)CCC3)n1	56.7%	0.42 mg/L (≈ 0.959 µM)	0.37 mg/L (≈ 0.844 µM)	0.644 mg/L (≈ 1.47 µM)	> 13.1 mg/L	0.338 mg/L (≈ 0.772 µM)	0%	0%		
Cc1cc(NC(=O)c2cccs2)n(-c2nc3c(c(=O)[nH]2)CCC3)n1	0%	3.2 mg/L (≈ 9.37 µM)	0.56 mg/L (≈ 1.64 µM)	10.2 mg/L (≈ 30 µM)	5.3 mg/L (≈ 15.5 µM)	2.03 mg/L (≈ 5.94 µM)	0%	0%		
O=C(c1ccco1)N1CCN(c2ccc(-c3cccs3)nn2)CC1	0%	> 10.2 mg/L	> 10.2 mg/L	5.12 mg/L (≈ 15 µM)	> 10.2 mg/L	> 10.2 mg/L	0%	100%		
CCOc1cccc2cc(-c3csc(NC(=O)c4sc5ccccc5c4Cl)n3)oc12	0%	0.237 mg/L (≈ 0.521 µM)	11.8 mg/L (≈ 25.9 µM)	> 13.6 mg/L	3.69 mg/L (≈ 8.11 µM)	0.237 mg/L (≈ 0.521 µM)	0%	0%		
O=C(Nc1nc(-c2ccncc2)cs1)C1CCCN(S(=O)(=O)c2cccs2)C1 (centres undefined)	0%	4.33 mg/L (≈ 9.95 µM)	0.534 mg/L (≈ 1.23 µM)	> 13 mg/L	> 13 mg/L	9.25 mg/L (≈ 21.3 µM)	0%	50%		
O=C(Nc1nc(-c2ccncc2)cs1)C1CCCN(S(=O)(=O)c2ccc(Cl)s2)C1 (centres undefined)	0%	4.5 mg/L (≈ 9.6 µM)	0.243 mg/L (≈ 0.518 µM)	6.68 mg/L (≈ 14.2 µM)	4.55 mg/L (≈ 9.71 µM)	> 14.1 mg/L	0%	50%		
CCOC(=O)CCNC(=O)NCC1CC(=O)N(c2ccc(Cl)cc2)C1 (centres undefined)	0%	> 11 mg/L	> 11 mg/L	> 11 mg/L	> 11 mg/L	> 11 mg/L	100%			
CCOc1ccc2ccccc2c1C(=O)Nc1cc(C)nn1-c1nc(C)cc(=O)[nH]1	100%	0.327 mg/L (≈ 0.811 µM)	< 0.121 mg/L	0.399 mg/L (≈ 0.989 µM)	0.627 mg/L (≈ 1.55 µM)	0.364 mg/L (≈ 0.902 µM)	60%	100%		
